High-throughput results as filed in PubChem BioAssay.
Compounds with a hit are over-represented: about 2.6% of the library has one in this group of screens.
FN deposit inh: fibronectin deposition inhibition; 0.086% of 350,000 active; AH1F fibroblasts, Alexa488-fibronectin deposition fluorescence, overnight; inhibition, % at 12.6 µM;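 active = mean inhibition across replicates of 30% or more, regardless of how many single replicates reach that level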
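test system = AH1F fibroblasts assembling fluorescent fibronectin matrix | quantity = 10000 AH1F cells per well | buffer or medium = DMEM plus 2% serum, read in PBS | doses = single dose, pinned | incubation = 1 h cell attachment, overnight exposure to compound and label | detection = fluorescence at 485 nm excitation, 525 nm emission | read-out basis = inhibition from reduced deposited-fibronectin fluorescence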
HIV Env fusion: HIV envelope-mediated fusion inhibition. HeLa-JRFL Env/CEM21 cell fusion, luciferase. inhibition, % at 12.3 µM. 1.1% of 360,000 active. AID 651610;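 active = mean replicate inhibition score of at least 50 and every replicate individually at or above 50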
rRNA inh HTS: inhibitors of bacterial rRNA selective over humanized ribosomes. E. coli WT GFP vs humanized-ribosome RFP mutants, fluorescence, 24 h; hits give low values; DMSO median 0, no signal -100. GFP signal change (wild-type ribosome), % (test concentration not listed). 1.6% of 350,000 active. AID 720706;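 active = significant combined selectivity score with lowered wild-type GFP, culture density cut under 30%, mutant RFP and density less affected; inactive = any of these conditions unmet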
miR-122 sensor: inhibitors of miR-122 in Huh7 cells; Huh7 miR-122 Renilla luciferase sensor, 48 h; neutral wells = 0, positive control = 100; activation (reporter increase), % at 12.5 µM; 0.3% of 340,000 active; AID 602342;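 active = mean replicate activation score at least 90 and every replicate individually at or above 90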;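 also: higher luciferase means less miR-122 activity so hits act as miR-122 inhibitors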
S100A4 inh HTS: blocks human S100A4 binding to myosin IIA peptide; P26447; S100A4/TAMRA-MyoIIA peptide fluorescence polarization; inhibition, % at 10.7 µM; 0.14% of 360,000 active; AID 652163;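 active = mean inhibition of at least 70% across replicates, with every replicate also reaching that level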
Target sequence (P26447 whole entry, looked up): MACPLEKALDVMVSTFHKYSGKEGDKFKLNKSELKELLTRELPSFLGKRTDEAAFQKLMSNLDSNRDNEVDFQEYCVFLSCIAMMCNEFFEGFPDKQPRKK
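System – human S100A4 monomer protein, biochemical binding assay · Buffer or medium – Calcium-containing HEPES buffer, pH 7.2 · Timing – 5 min between mix addition and reading · Also added – TAMRA-labelled myosin IIA heavy-chain peptide probe, 5 nM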
Vif imaging: HIV Vif inhibition. 0.35% of 340,000 active. AID 602346. HEK293T cells, Vif self-association by quenched fluorescence, imaging, 24 h. inhibition, % at 7.49 µM; in the data active = inhibition above about 50%, passing the limit was not always enough
Numbers stand for hits; – = inactive; ? = inconclusive; · = no result given; + = active, no number; [ ] = dose if it differs, or a comment.

SMILES	FN deposit inh	HIV Env fusion	rRNA inh HTS	miR-122 sensor	S100A4 inh HTS	Vif imaging
COc1ccc(C#Cc2ccc3c(c2)O[C@@H](CN(C)C(C)=O)[C@@H](C)CN([C@@H](C)CO)S3(=O)=O)cc1	–	–	–	–	–	·
CN1CCN(CCC(=O)N2c3ccccc3Sc3ccc(Cl)cc32)CC1	–	–	–	–	–	–
COc1ccc(NC(=O)COc2ccc(-c3nn(C)c(=O)c4ccccc34)cc2)cc1	–	–	–	–	–	–
O=C(Cc1ccccc1)N/N=C/c1ccccc1OCc1ccc(Cl)cc1	·	·	·	·	·	–
CCN1C(=O)C(CC(=O)Nc2ccc(OC)cc2)N(CCCN2CCN(c3ccc(OC)cc3)CC2)C1=S (stereo not given)	·	–	-19.8	–	–	–
COc1cc(NC(=O)C2CCCCC2)c(OC)cc1NC(=O)c1ccco1	·	–	·	–	·	–
Cc1cc(/C=C2\NC(=S)N(C)C2=O)ccc1N1CCCC1	–	–	·	–	–	+
Nc1nc(Nc2cccc(Cl)c2)nc(NCc2ccco2)c1[N+](=O)[O-]	–	76.3	–	·	–	–
CCN(CC)c1ccc(N=Cc2ccccc2[N+](=O)[O-])cc1	–	–	-31.7	–	–	–
CCOc1ccc(NS(=O)(=O)c2cc(NC(=O)CCC(=O)c3cccs3)ccc2Cl)cc1	–	–	–	·	–	–
CCC(=O)Nc1cccc(NC(=S)NC(=O)c2ccc(C)cc2)c1	–	–	–	–	–	–
O=C(C[C@@H]1C[C@H]2c3cc(NS(=O)(=O)c4ccc(F)cc4)ccc3O[C@H]2[C@H](CO)O1)NCc1ccc(Oc2ccccc2)cc1	·	–	–	150[16.7 µM]	–	·
COc1cccc2c1C(=O)c1c(O)c3c(c(O)c1C2=O)CC(O)(C(C)=O)CC3OC1CC(O)C(O)C(C)O1 (stereo not given)	–	–	·	–	+	–
C[C@@H]1CN([C@@H](C)CO)C(=O)c2cc(N(C)C)ccc2O[C@@H](C)CCCCO[C@H]1CN(C)Cc1ccc(C(F)(F)F)cc1	·	–	–	–	–	·
C[C@@H]1Cn2cnc(C(=O)N(C)Cc3ccccc3)c2C(=O)N1	–	–	–	·	–	·
CCOC(=O)N1CCN(C(=O)COc2cccc3c2CCN(Cc2ccccc2F)C3=O)CC1	–	–	·	·	–	–
CC(C)CN(C(=O)C(c1ccccc1)c1ccccc1)c1c(N)n(CC(C)C)c(=O)[nH]c1=O	–	79	–	–	–	–
O=C(CC1CC1)Nc1ccc2c(c1)[C@@H]1C[C@H](CC(=O)N3CCc4ccccc4C3)O[C@H](CO)[C@@H]1O2	–	·	–	–	–	·
CCOC(=O)C1(Cc2ccccc2Cl)CCN(Cc2csc(C(C)=O)c2)CC1	–	–	-23	–	–	–
Cc1ccccc1S(=O)(=O)N1C[C@H](O)COC[C@H]2O[C@@H](CC(=O)N3CCOCC3)CC[C@@H]21	–	·	–	–	–	·
CCC(=O)N[C@@H]1CC[C@@H](CC(=O)NCC2CC2)O[C@@H]1CO	–	·	–	·	–	·
CCCC(=O)N1CCN(c2ccc(NC(=O)c3ccc([N+](=O)[O-])o3)cc2Cl)CC1	–	–	-39	·	–	–
COc1ccccc1CN1CC2(C1)[C@@H](c1ccccc1)[C@@H](CO)N2Cc1ccccc1	·	·	–	·	·	·
CCCn1c(SCC(=O)Nc2nc3ccccc3s2)nc2c1c(=O)n(C)c(=O)n2C	–	63.6	·	–	·	–
CN(C)C(=O)C[C@H]1C[C@@H]2c3cc(NC(=O)C4CCC4)ccc3O[C@@H]2[C@H](CO)O1	–	–	–	–	–	·
SMILES	FN deposit inh	HIV Env fusion	rRNA inh HTS	miR-122 sensor	S100A4 inh HTS	Vif imaging
Cc1noc(C)c1NC(=O)N(C)C[C@@H]1Oc2ccc(NC(=O)Nc3cccc4ccccc34)cc2CC(=O)N([C@H](C)CO)C[C@@H]1C	–	–	–	–	–	·
C[C@@H]1CN([C@H](C)CO)C(=O)c2cc(NC(=O)c3ccncc3)ccc2O[C@@H]1CN(C)S(=O)(=O)c1ccc(Cl)cc1	–	·	–	179.1[16.7 µM]	–	·
CC1CN(c2nc3ccccc3nc2SCC(=O)Nc2cccc(C(F)(F)F)c2)CC(C)O1 (stereo not given)	–	64	–	·	–	–
CCOc1ccc(NC(=O)COc2ccc(-n3cnnn3)cc2)cc1	–	·	–	·	–	–
C[C@H](CO)N1C[C@H](C)[C@@H](CN(C)Cc2ccc(C(F)(F)F)cc2)Oc2ccc(N(C)C)cc2C1=O	–	?	–	98.0[16.7 µM]	·	·
CS(=O)(=O)Nc1ccc2c(c1)[C@H]1C[C@H](CC(=O)NCc3ccc(-c4ccccc4)cc3)O[C@H](CO)[C@H]1O2	–	78[16.7 µM]	–	–	·	·
Cn1c(C(=O)O)c(C=O)c2ccccc21	–	–	–	–	–	–
